Source: ChEMBL document CHEMBL1136094, “Novel, potent and selective cyclin D1/CDK4 inhibitors: indolo[6,7-a]pyrrolo[3,4-c]carbazoles” (Bioorg Med Chem Lett, 2003)
Values after ≈ are worked out from the molar mass of the structure shown.

Key:
[1] = biological target: Cyclin-dependent kinase 4/cyclin D1 (Homo sapiens, UniProt P11802); experiment: Inhibitory activity against Cyclin D1-cyclin-dependent kinase 4 in enzymatic assay by measuring phosphorylation of RbING; format: protein-complex assay
[2] = biological target: Tyrosine-protein kinase CSK (Homo sapiens) (UniProt P41240); experiment: Inhibition of Tyrosine-protein kinase CSK at 500 nM; design: scale not given: the % may be the effect or the level left
Tyrosine-protein kinase CSK (Homo sapiens), sequence (P41240 2-450 limits assumed): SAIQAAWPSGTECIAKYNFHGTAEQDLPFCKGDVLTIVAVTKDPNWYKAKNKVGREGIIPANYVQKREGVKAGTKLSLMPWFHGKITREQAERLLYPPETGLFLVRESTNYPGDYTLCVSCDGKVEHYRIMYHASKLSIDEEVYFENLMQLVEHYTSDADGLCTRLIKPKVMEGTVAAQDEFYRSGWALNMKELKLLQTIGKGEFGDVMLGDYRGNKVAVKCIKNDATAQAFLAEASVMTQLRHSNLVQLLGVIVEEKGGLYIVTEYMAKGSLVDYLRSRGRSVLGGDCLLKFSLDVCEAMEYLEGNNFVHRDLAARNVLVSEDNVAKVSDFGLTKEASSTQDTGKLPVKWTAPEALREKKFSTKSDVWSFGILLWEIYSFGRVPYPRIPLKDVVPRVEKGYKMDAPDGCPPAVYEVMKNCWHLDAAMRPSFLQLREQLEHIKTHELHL
Procedure, shortened: (§1)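 Panel of 39 kinases, each tested at 100 and 500 nM inhibitor. […] Activity is expressed as % of control and is the mean of duplicate assays.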

[3] = biological target: Serine/threonine-protein kinase Chk1 (Homo sapiens) (UniProt O14757); experiment: Inhibition of Serine/threonine-protein kinase Chk1 at 500 nM; design: scale not given: the % may be the effect or the level left; procedure, shortened: as §1
[4] = biological target: Tyrosine-protein kinase Fyn (Homo sapiens) (UniProt P06241); experiment: Inhibition of Fyn protein kinase at 500 nM; design: scale not given: the % may be the effect or the level left
Tyrosine-protein kinase Fyn (Homo sapiens), sequence (P06241 2-537 limits assumed): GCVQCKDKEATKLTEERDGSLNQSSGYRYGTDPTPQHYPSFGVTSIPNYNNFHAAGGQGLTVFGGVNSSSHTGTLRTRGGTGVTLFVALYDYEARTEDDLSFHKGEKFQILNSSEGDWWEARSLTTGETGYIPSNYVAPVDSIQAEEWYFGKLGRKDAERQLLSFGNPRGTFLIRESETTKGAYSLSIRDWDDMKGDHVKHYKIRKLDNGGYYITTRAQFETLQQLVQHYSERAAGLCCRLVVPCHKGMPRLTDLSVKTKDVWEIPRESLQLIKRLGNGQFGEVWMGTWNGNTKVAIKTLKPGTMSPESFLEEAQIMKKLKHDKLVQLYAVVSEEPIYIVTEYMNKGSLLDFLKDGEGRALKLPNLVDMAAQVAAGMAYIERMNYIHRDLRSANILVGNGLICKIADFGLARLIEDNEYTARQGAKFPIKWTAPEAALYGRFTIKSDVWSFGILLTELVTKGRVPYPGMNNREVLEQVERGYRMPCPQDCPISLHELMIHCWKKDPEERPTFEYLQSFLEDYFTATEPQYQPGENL
Procedure, shortened: (§2)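 Panel profiling of isolated kinases with inhibitor at 100 nM and 500 nM. […] Remaining kinase activity is expressed as % of control and is the mean of duplicate assays.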

HCT-116 = experiment: In vitro antiproliferative activity against human carcinoma cell line HCT116 (colon); format: functional, cell-based
[5] = biological target: RAC-alpha serine/threonine-protein kinase (Homo sapiens, UniProt P31749); experiment: Inhibition of Protein kinase B, Akt-1
[6] = biological target: Dual specificity mitogen-activated protein kinase kinase 1 (Homo sapiens) (UniProt Q02750); experiment: Inhibition of Mitogen activated protein kinase kinase kinase 1 at 500 nM; design: scale not given: the % may be the effect or the level left
[7] = biological target: Mitogen-activated protein kinase 14 (Homo sapiens, UniProt Q16539); experiment: Inhibition of Mitogen-activated protein kinase p38 alpha
[8] = biological target: Tyrosine-protein kinase Lyn (Homo sapiens) (UniProt P07948); experiment: Inhibition of Protein tyrosine kinase Lyn at 100 nM; design: scale not given: the % may be the effect or the level left
[9] = biological target: T1, Cyclin-dependent kinase 5/CDK5 activator 1 (Homo sapiens) (UniProt Q00535+Q15078); experiment: Inhibition of Cyclin-dependent kinase 5-p35nck5a at 100 nM; format: protein-complex assay; design: scale not given: the % may be the effect or the level left; procedure, shortened: as §2
T1 sequence (Q00535 whole entry): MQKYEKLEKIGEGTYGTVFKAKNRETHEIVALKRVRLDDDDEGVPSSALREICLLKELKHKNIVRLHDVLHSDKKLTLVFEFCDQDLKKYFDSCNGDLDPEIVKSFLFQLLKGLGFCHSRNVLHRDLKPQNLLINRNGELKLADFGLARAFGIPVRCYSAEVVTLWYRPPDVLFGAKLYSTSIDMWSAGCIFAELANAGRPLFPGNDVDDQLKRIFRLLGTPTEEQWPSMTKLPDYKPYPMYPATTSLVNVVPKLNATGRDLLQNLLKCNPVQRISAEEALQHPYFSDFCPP
T1 sequence (Q15078 99-307 partner limits assumed): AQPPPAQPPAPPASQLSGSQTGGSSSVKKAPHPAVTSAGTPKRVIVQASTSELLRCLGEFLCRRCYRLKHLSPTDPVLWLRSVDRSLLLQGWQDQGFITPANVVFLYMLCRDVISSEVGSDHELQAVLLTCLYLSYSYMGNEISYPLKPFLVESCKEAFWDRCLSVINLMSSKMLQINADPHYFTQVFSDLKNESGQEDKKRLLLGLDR

[10] = biological target: Tyrosine-protein kinase SYK (Homo sapiens) (UniProt P43405); experiment: Inhibition of Syk protein tyrosine kinase at 500 nM; design: scale not given: the % may be the effect or the level left; procedure, shortened: as §1
[11] = biological target: Tyrosine-protein kinase SYK (Homo sapiens) (UniProt P43405); experiment: Inhibition of Syk protein tyrosine kinase at 100 nM; design: scale not given: the % may be the effect or the level left; procedure, shortened: as §1
TGF-beta receptor type-2 = TGF-beta receptor type-2 (Homo sapiens, UniProt P37173); experiment: Inhibition of TGF-beta type II receptor
[12] = biological target: Serine/threonine-protein kinase Chk2 (Homo sapiens) (UniProt O96017); experiment: Inhibition of Serine/threonine-protein kinase Chk2 at 100 nM; design: scale not given: the % may be the effect or the level left; procedure, shortened: as §1
[13] = biological target: Mitogen-activated protein kinase 8 (Homo sapiens) (UniProt P45983); experiment: Inhibition of c-Jun N-terminal kinase 1-alpha 1 at 500 nM; design: scale not given: the % may be the effect or the level left; procedure, shortened: as §1
Mitogen-activated protein kinase 8 (Homo sapiens), sequence (P45983 whole entry): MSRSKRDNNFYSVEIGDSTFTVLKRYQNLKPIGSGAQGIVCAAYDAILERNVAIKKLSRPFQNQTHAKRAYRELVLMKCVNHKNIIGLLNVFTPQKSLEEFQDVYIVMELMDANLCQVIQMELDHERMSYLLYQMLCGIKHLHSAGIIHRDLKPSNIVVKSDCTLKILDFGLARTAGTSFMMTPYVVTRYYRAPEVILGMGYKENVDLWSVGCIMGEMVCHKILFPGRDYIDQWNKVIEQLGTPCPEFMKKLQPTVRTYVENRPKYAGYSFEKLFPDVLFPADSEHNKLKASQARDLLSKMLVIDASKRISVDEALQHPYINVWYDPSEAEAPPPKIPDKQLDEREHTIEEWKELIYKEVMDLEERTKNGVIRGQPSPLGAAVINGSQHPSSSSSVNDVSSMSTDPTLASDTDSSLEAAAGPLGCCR

[14] = biological target: Tyrosine-protein kinase ZAP-70 (Homo sapiens) (UniProt P43403); experiment: Inhibition of Zeta-chain (TCR) associated protein kinase 70 kDa (ZAP70) at 500 nM; design: scale not given: the % may be the effect or the level left; procedure, shortened: as §1
[15] = biological target: Tyrosine-protein kinase Lck (Homo sapiens) (UniProt P06239); experiment: Inhibition of p56 Lck tyrosine kinase at 100 nM; design: scale not given: the % may be the effect or the level left; procedure, shortened: as §1
[16] = biological target: Protein kinase C beta type (Homo sapiens) (UniProt P05771); experiment: Inhibition of Protein kinase C beta 2 at 100 nM; design: scale not given: the % may be the effect or the level left; procedure, shortened: as §2
[17] = biological target: Cyclin-dependent kinase 4 (Homo sapiens) (UniProt P11802); experiment: Inhibition of Rb phosphorylation at the CDK4 specific Ser780 residue (1 fold increase over control) after 24 hr incubation in HCT116 cells; format: functional, cell-based; conditions: HCT-116, concentration not given here
Cyclin-dependent kinase 4 (Homo sapiens), sequence (P11802 whole entry): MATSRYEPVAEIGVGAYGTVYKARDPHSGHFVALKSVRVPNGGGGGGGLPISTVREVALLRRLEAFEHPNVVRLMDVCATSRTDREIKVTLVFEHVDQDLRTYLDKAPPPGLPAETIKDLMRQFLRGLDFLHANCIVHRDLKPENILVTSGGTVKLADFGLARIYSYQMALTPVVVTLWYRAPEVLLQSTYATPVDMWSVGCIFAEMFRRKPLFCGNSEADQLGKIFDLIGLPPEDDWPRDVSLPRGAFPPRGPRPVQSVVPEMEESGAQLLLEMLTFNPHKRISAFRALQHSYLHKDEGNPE

[18] = biological target: Dual specificity mitogen-activated protein kinase kinase 6 (Homo sapiens) (UniProt P52564); experiment: Inhibition of mitogen-activated protein kinase kinase 6 at 500 nM; design: scale not given: the % may be the effect or the level left; procedure, shortened: as §1
[19] = biological target: Proto-oncogene tyrosine-protein kinase Src (Homo sapiens) (UniProt P12931); experiment: Inhibition of c-Src protein tyrosine kinase at 100 nM; design: scale not given: the % may be the effect or the level left; procedure, shortened: as §1
Proto-oncogene tyrosine-protein kinase Src (Homo sapiens), sequence (P12931 2-536 limits assumed): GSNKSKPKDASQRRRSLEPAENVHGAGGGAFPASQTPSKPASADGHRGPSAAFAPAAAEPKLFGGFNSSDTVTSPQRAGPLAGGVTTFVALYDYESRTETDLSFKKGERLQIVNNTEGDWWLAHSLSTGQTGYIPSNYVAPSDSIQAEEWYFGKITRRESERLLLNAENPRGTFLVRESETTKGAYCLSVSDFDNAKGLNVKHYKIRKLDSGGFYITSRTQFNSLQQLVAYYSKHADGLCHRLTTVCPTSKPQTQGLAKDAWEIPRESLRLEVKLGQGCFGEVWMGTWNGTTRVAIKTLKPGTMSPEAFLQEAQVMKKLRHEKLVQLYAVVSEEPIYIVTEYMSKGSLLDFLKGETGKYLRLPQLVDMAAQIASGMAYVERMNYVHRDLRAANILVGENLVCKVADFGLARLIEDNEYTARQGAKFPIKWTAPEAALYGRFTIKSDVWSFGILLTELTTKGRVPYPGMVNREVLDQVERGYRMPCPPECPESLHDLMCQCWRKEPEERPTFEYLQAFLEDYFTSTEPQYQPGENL

[20] = biological target: Dual specificity mitogen-activated protein kinase kinase 4 (Homo sapiens) (UniProt P45985); experiment: Inhibition of mitogen-activated protein kinase kinase 4 at 100 nM; design: scale not given: the % may be the effect or the level left; procedure, shortened: as §1
Dual specificity mitogen-activated protein kinase kinase 4 (Homo sapiens), sequence (P45985 whole entry): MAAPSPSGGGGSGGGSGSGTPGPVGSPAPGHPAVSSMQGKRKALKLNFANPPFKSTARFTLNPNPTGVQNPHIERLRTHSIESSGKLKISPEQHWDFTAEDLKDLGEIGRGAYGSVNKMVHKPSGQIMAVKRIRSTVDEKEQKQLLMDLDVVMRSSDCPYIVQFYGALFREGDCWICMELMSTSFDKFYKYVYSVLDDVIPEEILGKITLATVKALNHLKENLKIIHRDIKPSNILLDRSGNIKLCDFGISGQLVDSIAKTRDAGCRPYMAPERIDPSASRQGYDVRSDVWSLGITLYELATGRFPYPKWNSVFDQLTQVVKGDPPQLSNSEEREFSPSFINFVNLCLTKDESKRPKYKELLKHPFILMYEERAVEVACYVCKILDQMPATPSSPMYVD

[21] = biological target: Mitogen-activated protein kinase 12 (Homo sapiens) (UniProt P53778); experiment: Inhibition of Stress activated protein kinase 3 at 100 nM; design: scale not given: the % may be the effect or the level left; procedure, shortened: as §1
Mitogen-activated protein kinase 12 (Homo sapiens), sequence (P53778 whole entry): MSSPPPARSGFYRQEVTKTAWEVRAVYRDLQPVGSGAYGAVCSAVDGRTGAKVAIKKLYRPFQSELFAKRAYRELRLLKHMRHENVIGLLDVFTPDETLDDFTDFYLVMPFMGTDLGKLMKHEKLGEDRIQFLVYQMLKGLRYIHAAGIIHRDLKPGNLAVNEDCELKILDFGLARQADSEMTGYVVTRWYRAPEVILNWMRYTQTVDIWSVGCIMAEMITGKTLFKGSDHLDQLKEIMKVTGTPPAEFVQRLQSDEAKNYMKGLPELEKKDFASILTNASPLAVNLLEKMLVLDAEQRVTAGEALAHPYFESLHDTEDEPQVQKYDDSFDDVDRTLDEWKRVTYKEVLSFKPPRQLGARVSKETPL

[22] = biological target: 3-phosphoinositide-dependent protein kinase 1 (Homo sapiens) (UniProt O15530); experiment: Inhibition of PDK1 kinase at 100 nM; design: scale not given: the % may be the effect or the level left; procedure, shortened: as §2
[23] = biological target: Mitogen-activated protein kinase 8 (Homo sapiens) (UniProt P45983); experiment: Inhibition of c-Jun N-terminal kinase 1-alpha 1 at 100 nM; design: scale not given: the % may be the effect or the level left; procedure, shortened: as §1
[24] = biological target: Rho-associated protein kinase 2 (Homo sapiens) (UniProt O75116); experiment: Inhibition of Protein kinase ROCK2 at 100 nM; design: scale not given: the % may be the effect or the level left; procedure, shortened: as §1
Rho-associated protein kinase 2 (Homo sapiens), sequence (O75116 whole entry, looked up): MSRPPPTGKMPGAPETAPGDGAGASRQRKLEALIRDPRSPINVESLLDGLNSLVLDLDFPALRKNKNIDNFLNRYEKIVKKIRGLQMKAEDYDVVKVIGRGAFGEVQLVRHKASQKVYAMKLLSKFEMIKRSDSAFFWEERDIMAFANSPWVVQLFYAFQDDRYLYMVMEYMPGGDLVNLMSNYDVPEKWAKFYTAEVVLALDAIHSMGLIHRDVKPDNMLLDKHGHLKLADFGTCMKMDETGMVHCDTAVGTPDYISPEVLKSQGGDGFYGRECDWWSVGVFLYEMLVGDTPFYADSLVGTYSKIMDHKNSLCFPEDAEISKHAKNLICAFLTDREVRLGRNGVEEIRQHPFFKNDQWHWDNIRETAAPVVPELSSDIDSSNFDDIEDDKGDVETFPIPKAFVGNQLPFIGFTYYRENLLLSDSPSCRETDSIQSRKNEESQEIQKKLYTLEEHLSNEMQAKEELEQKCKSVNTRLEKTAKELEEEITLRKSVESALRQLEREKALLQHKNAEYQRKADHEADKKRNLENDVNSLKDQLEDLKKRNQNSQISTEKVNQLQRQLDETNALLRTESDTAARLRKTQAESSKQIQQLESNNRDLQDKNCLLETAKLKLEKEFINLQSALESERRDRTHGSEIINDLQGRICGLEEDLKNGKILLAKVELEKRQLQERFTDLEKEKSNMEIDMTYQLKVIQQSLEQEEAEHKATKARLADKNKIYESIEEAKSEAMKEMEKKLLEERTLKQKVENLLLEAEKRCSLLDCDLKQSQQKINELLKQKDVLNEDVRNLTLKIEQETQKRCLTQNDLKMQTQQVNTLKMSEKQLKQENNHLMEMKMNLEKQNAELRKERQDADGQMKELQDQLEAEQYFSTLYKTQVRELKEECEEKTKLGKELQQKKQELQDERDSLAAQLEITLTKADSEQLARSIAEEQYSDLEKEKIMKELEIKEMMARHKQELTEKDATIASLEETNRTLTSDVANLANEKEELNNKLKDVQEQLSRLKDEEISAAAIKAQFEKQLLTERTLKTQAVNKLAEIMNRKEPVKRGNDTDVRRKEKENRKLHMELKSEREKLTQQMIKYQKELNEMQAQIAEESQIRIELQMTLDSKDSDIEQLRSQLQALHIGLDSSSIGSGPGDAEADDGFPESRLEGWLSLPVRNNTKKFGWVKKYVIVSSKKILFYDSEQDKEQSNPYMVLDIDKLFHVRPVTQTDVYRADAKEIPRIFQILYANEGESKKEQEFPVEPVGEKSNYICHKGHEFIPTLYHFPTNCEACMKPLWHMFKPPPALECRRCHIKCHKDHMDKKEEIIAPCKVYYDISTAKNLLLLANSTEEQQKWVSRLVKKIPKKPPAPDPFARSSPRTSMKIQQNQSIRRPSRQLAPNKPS

[25] = biological target: Mitogen-activated protein kinase 10 (Homo sapiens) (UniProt P53779); experiment: Inhibition of c-Jun N-terminal kinase 3 at 100 nM; design: scale not given: the % may be the effect or the level left; procedure, shortened: as §1
[26] = biological target: Cyclin-dependent kinase 2/cyclin A (Homo sapiens) (UniProt P24941+P20248+P78396); experiment: Inhibition of Cyclin A-cyclin-dependent kinase 2 at 500 nM; format: protein-complex assay; design: scale not given: the % may be the effect or the level left; procedure, shortened: as §2
[27] = Inhibition of AMP-activated Protein Kinase at 100 nM; design: scale not given: the % may be the effect or the level left; procedure, shortened: as §2
[28] = Aqueous solubility (in situ) in D5W after 1 week was determined; format: physicochemical; conditions: D5W
[29] = biological target: Proto-oncogene tyrosine-protein kinase Src (Homo sapiens) (UniProt P12931); experiment: Inhibition of c-Src protein tyrosine kinase at 500 nM; design: scale not given: the % may be the effect or the level left; procedure, shortened: as §1
[30] = biological target: Mitogen-activated protein kinase 12 (Homo sapiens) (UniProt P53778); experiment: Inhibition of Stress activated protein kinase 3 at 500 nM; design: scale not given: the % may be the effect or the level left; procedure, shortened: as §1
[31] = Inhibition of AMP-activated Protein Kinase at 500 nM; design: scale not given: the % may be the effect or the level left; procedure, shortened: as §2
NCI-H460 = experiment: In vitro antiproliferative activity against human carcinoma cell line H460 (lung); format: functional, cell-based
[32] = biological target: Inhibitor of nuclear factor kappa-B kinase subunit beta (Homo sapiens) (UniProt O14920); experiment: Inhibition of I-kappa-B-kinase beta at 500 nM; design: scale not given: the % may be the effect or the level left; procedure, shortened: as §2
[33] = biological target: Casein kinase II (Homo sapiens) (UniProt P67870+P68400+P19784); experiment: Inhibition of CK2 kinase at 500 nM; format: protein-complex assay; design: scale not given: the % may be the effect or the level left; procedure, shortened: as §2
[34] = biological target: T1, Cyclin-dependent kinase 5/CDK5 activator 1 (Homo sapiens); experiment: Inhibition of Cyclin-dependent kinase 5-p35nck5a at 500 nM; format: protein-complex assay; design: scale not given: the % may be the effect or the level left; procedure, shortened: as §2
[35] = biological target: Cyclin-dependent kinase 4 (Homo sapiens) (UniProt P11802); experiment: Inhibition of Rb phosphorylation at the CDK4 specific Ser780 residue (3 fold increase over control) after 24 hr incubation in HCT116 cells; format: functional, cell-based; conditions: HCT-116, concentration not given here
[36] = biological target: Tyrosine-protein kinase CSK (Homo sapiens) (UniProt P41240); experiment: Inhibition of Tyrosine-protein kinase CSK at 100 nM; design: scale not given: the % may be the effect or the level left; procedure, shortened: as §1
[37] = biological target: Rho-associated protein kinase 2 (Homo sapiens) (UniProt O75116); experiment: Inhibition of Protein kinase ROCK2 at 500 nM; design: scale not given: the % may be the effect or the level left; procedure, shortened: as §1
[38] = biological target: Tyrosine-protein kinase Fyn (Homo sapiens) (UniProt P06241); experiment: Inhibition of Fyn protein kinase at 100 nM; design: scale not given: the % may be the effect or the level left; procedure, shortened: as §2
[39] = biological target: Ribosomal protein S6 kinase alpha-5 (Homo sapiens) (UniProt O75582); experiment: Inhibition of MSK-1 kinase at 500 nM; design: scale not given: the % may be the effect or the level left; procedure, shortened: as §2
[40] = biological target: Cyclin-dependent kinase 2/cyclin E (Homo sapiens, UniProt P24941); experiment: Inhibitory activity against Cyclin E-cyclin-dependent kinase 2 in enzymatic assay by measuring phosphorylation of RbING; format: protein-complex assay
[41] = biological target: T2, Ribosomal protein S6 kinase (P70S6K) (Homo sapiens) (UniProt Q9UBS0+P23443); experiment: Inhibition of Ribosomal protein S6 kinase (p70S6K) at 500 nM; format: protein-complex assay; design: scale not given: the % may be the effect or the level left; procedure, shortened: as §1
[42] = biological target: T2, Ribosomal protein S6 kinase (P70S6K) (Homo sapiens); experiment: Inhibition of Ribosomal protein S6 kinase (p70S6K) at 100 nM; format: protein-complex assay; design: scale not given: the % may be the effect or the level left; procedure, shortened: as §1

SMILES: Cn1ccc2ccc3c4[nH]c5c(CCCN[C@H]6CC[C@H](O)CC6)cccc5c4c4c(c3c21)C(=O)NC4=O
- IC50 [1]: 49 nM
- Control [2]: 116%
- Control [3]: 70%
- Control [4]: 74%
- IC50 (HCT-116): 1050 nM
- IC50 [5]: 5480 nM
- Control [6]: 87%
- IC50 [7]: 20200 nM
- Control [8]: 78%
- Control [9]: 94%
- Control [10]: 68%
- Control [11]: 94%
- IC50 (TGF-beta receptor type-2): > 20000 nM
- Control [12]: 84%
- Control [13]: 88%
- Control [14]: 107%
- Control [15]: 98%
- Control [16]: 96%
- inhibition [17]: 45%
- Control [18]: 98%
- Control [19]: 100%
- Control [20]: 91%
- Control [21]: 107%
- Control [22]: 104%
- Control [23]: 99%
- Control [24]: 90%
- Control [25]: 105%
- Control [26]: 42%
- Control [27]: 98%
- solubility at 168 h [28]: 8900 µg/mL (≈ 18 mM)
- Control [29]: 91%
- Control [30]: 109%
- Control [31]: 95%
- IC50 (NCI-H460): 1670 nM
- Control [32]: 106%
- Control [33]: 94%
- Control [34]: 62%
- inhibition [35]: 83%
- Control [36]: 104%
- Control [37]: 62%
- Control [38]: 92%
- Control [39]: 90%
- IC50 [40]: 1030 nM
- Control [41]: 85%
- Control [42]: 93%
